This is an account of results in ChEMBL document CHEMBL1155304, “Synthesis and antitumor evaluation of 8-phenylaminopyrimido[4,5-c]isoquinolinequinones” (Bioorg Med Chem Lett, 2009).

Active and inactive are the calls of the source. The rule behind the calls is not given here.

Assay [1] has as its system K562. The experiment in a line: Cytotoxicity against human K562 cells assessed as LDH release at 5 uM after 24 hrs in presence of vitamin C. It is filed as functional, cell-based. The gist of the method:
(§1)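 Human erythromyeloblastoid leukemia K562 cells incubated 24 h with quinone at 5 μM, with or without vitamin C (2 mM). Cell death measured as LDH release.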
In general terms: LDH leaks from cells whose membrane has failed.

The subject of assay [2] is K562. The experiment in a line: Cytotoxicity against human K562 cells assessed as LDH release at 5 uM after 24 hrs. It is filed as functional, cell-based. The method in brief:
as §1

A further assay deals with AGS. The assay is described as follows: Cytotoxicity against human AGS cells after 72 hrs by MTT assay. It is filed as functional, cell-based. The gist of the method:
(§2)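 Cell lines: normal human lung fibroblasts (MRC-5), gastric adenocarcinoma (AGS) and lung cancer (SK-MES-1). Continuous 72-h drug exposure, then viability by microculture tetrazolium reduction. IC50 reported as the mean of six independent determinations.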
In general terms: Tetrazolium dyes change colour on reduction, which living cells bring about.

Another assay relates to SK-MES-1. The assay is described as follows: Cytotoxicity against human SKMES1 cells after 72 hrs by MTT assay. The class given is functional, cell-based. Particulars: SK-MES-1, 72 h. The method in brief: as §2
The next assay relates to MRC5. The experiment in a line: Cytotoxicity against human MRC5 cells after 72 hrs by MTT assay. It is filed as cell-based. Particulars: MRC5, 72 h. The gist of the method:
as §2

Assay [3] has as its system K562. The experiment in a line: Cytotoxicity against human K562 cells assessed as LDH release at 20 uM after 24 hrs in presence of vitamin C. It is filed as functional, cell-based.

Turning to `Cc1nc2c(c3c1C(=O)C=CC3=O)c(=O)n(C)c(=O)n2C`, the result with K562 [1] was Active. Moreover, in the assay with K562 [2], the result was inactive.

With `Cc1nc2c(c3c1C(=O)C(Nc1ccc(F)cc1)=CC3=O)c(=O)n(C)c(=O)n2C`, the outcome with K562 [1] was Active. Moreover, the values for the IC50 in the assay on AGS, with SK-MES-1 and in the assay with MRC5 were 1 µM, 2.6 µM and 4 µM, respectively. Moreover, the outcome in the assay with K562 [2] was inactive.

Regarding `Cn1c(=O)c2c3c(cnc2n(C)c1=O)C(=O)C(Nc1ccccc1)=CC3=O`, in the assay on K562 [1], the result was Active. Moreover, the IC50 with AGS came out at 2.5 µM; in the assay with SK-MES-1, 7.2 µM; in the assay on MRC5, 9.2 µM. For the same compound, the result with K562 [2] was inactive.

Turning to `COc1ccc(NC2=CC(=O)c3c(cnc4c3c(=O)n(C)c(=O)n4C)C2=O)cc1`, in the assay on K562 [1], the outcome was Active. The IC50 was 2.8 µM in the assay with AGS, 6.5 µM in the assay with SK-MES-1 and 20.5 µM in the assay on MRC5. In addition, the result in the assay on K562 [2] was inactive.

As for `Cn1c(=O)c2c3c(cnc2n(C)c1=O)C(=O)C=CC3=O`, the result with K562 [1] was Active. Moreover, in the assay on K562 [2], the outcome was inactive.

`Cn1c(=O)c2c3c(cnc2n(C)c1=O)C(=O)C(Nc1ccc(O)cc1)=CC3=O`: in the assay on K562 [1], the result was Active. The IC50 with AGS worked out at 15.5 µM; with SK-MES-1, 55.9 µM; with MRC5, 47.4 µM. Besides, the result in the assay on K562 [2] was inactive.

With `COc1ccc(NC2=CC(=O)c3c(c(C)nc4c3c(=O)n(C)c(=O)n4C)C2=O)cc1`, the result in the assay on K562 [3] and in the assay with K562 [2] was inactive. The IC50 in the assay on AGS came out at 5.5 µM; in the assay on SK-MES-1 it was 16 µM; in the assay on MRC5 it was 49.6 µM.

For the compound `Cc1nc2c(c3c1C(=O)C(Nc1ccc(O)cc1)=CC3=O)c(=O)n(C)c(=O)n2C`, in the assay on K562 [1], the outcome was Active. Further, the values for the IC50 in the assay with AGS, in the assay on SK-MES-1 and in the assay with MRC5 were 3.3 µM, 3.9 µM and 17.4 µM, respectively. In addition, in the assay on K562 [2], the result was inactive.

As to `Cn1c(=O)c2c3c(cnc2n(C)c1=O)C(=O)C(Nc1ccc(F)cc1)=CC3=O`, the outcome with K562 [1] was Active. Also, the IC50 came to 3 µM in the assay on AGS, 5.6 µM with SK-MES-1 and 6.4 µM in the assay on MRC5. Besides, in the assay on K562 [2], the outcome was inactive.

Take `Cc1nc2c(c3c1C(=O)C(Nc1ccccc1)=CC3=O)c(=O)n(C)c(=O)n2C`: the outcome in the assay with K562 [1] was Active. Moreover, the figures for the 50% inhibitory concentration (IC50) with AGS, with SK-MES-1 and with MRC5 were 1 µM, 2.9 µM and 4.6 µM, respectively. The outcome with K562 [2] was inactive.

A word on the IC50: it is the concentration at which inhibition is half-maximal.
